From PubChem
PGC1a acetyl up = raises PGC1a acetylation signal in U2OS cells; U2OS PGC1a acetylation AlphaScreen, overnight; AID 651723; 350,000 compounds, 0.21% hits; activation, % at 15.6 µM;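 active means every replicate reaching activation of at least 50%, whatever the mean replicate activation; inconclusive means replicates that disagree or another doubt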;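 further: hits raise the AlphaScreen acetylation signal above neutral controls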
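Incubation: overnight compound treatment, 37 °C. System: U2OS cells transduced with flag-tagged PGC1a and GCN5 acetyltransferase. Detection: AlphaScreen lysate read. Compound: single-point compound dosing.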
Hep G6PC suppr = PGC-1a acetylation activator altering hepatocyte G6PC expression; G6PC suppression (normalized activity, % of positive control; higher = more suppression), % at 26 µM; shares compounds with PGC1a acetyl up; primary mouse hepatocytes, G6PC mRNA qPCR, forskolin; AID 743463; 240 tested, under 10 active;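 active means dose curves showing G6PC suppression whose half-maximal dose is at most twice the top valid dose; inconclusive means flat curves with moderate negative activity, or unreliable fits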;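 further: G6PC expression relative to GAPDH housekeeping gene as delta delta Ct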
Hep PCK1 suppr = PGC-1a acetylation activators affecting PCK1 expression in hepatocytes; shares compounds with PGC1a acetyl up; primary mouse hepatocytes, PCK1 mRNA qPCR, forskolin-stimulated; PCK1 expression decrease, unspecified at 26 µM; 230 tested, under 10 active;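 active means compounds lowering PCK1 expression whose fitted half-maximal concentration is at most twice the top tested dose; inconclusive means flat fit with moderate opposite-direction effect, or poor fit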;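 further: higher delta delta Ct means lower PCK1 expression so positive values indicate hits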
PGC1a hep suppr = hepatocyte PGC-1a expression change via PGC-1a acetylation activation; max activity (PGC-1a expression decrease), %; shares compounds with PGC1a acetyl up; 240 tested, under 10 active; primary mouse hepatocytes, PGC-1a mRNA qPCR, forskolin; top dose 26 µM; AID 743467;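 active means compound lowering PGC-1a expression with fitted half-maximal concentration at most twice its top tested dose; inconclusive means flat curve with moderate opposite-direction effect, or poor fit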
Each line names hits and unclear results; the compound was inactive in the other large screens (follow-up assays come after a bar, where shown). A selection follows.

Cc1noc(C)c1S(=O)(=O)Nc1ccc2c(c1)C(=O)N([C@@H](C)CO)C[C@@H](C)[C@@H](CN(C)Cc1ccc3c(c1)OCO3)OCCCC[C@@H](C)O2	none | Hep G6PC suppr inactive | Hep PCK1 suppr inactive | PGC1a hep suppr inconclusive
CC(=O)Nc1ccc(NC(=O)CN(c2cc(Cl)ccc2Cl)S(C)(=O)=O)cc1	PGC1a acetyl up 116.6 | Hep G6PC suppr inactive | PGC1a hep suppr inactive
COc1ccc(CCNC(=O)C(=O)NCC2CCCO2)cc1OC (stereo unspecified)	none
CCOC(=O)C(C)n1cnc2c(nnn2-c2ccc(C)cc2)c1=O (stereo unspecified)	none | Hep G6PC suppr inactive | Hep PCK1 suppr inactive | PGC1a hep suppr inconclusive
COc1ccc(NC(=O)[C@H](Cc2c[nH]c3ccccc23)NC(=O)[C@@H]2Cc3ccccc3CN2)cc1	none
Cc1ccccc1Cn1cc(NC(=O)c2cc(-c3cccs3)on2)cn1	PGC1a acetyl up inconclusive | Hep PCK1 suppr inactive | PGC1a hep suppr inactive
O=C(Cc1ccccn1)NCC[C@@H]1CC[C@@H](NC(=O)Nc2ccc(C(F)(F)F)cc2)[C@@H](CO)O1	none
C[C@@H]1CN([C@@H](C)CO)C(=O)c2c(c3ccccc3n2C)-c2ccccc2CO[C@@H]1CN(C)C(=O)c1ccc(F)cc1	PGC1a acetyl up 117.0 | Hep G6PC suppr inactive | Hep PCK1 suppr inactive | PGC1a hep suppr inactive
Nc1c(C(=O)Nc2ccccc2)c2nc3ccccc3nc2n1CCCN1CCOCC1	PGC1a acetyl up 57 | Hep G6PC suppr inactive | Hep PCK1 suppr inactive | PGC1a hep suppr inactive
C[C@@H]1CN([C@H](C)CO)C(=O)c2cc(/C=C/c3ccccc3)cnc2O[C@@H]1CN(C)Cc1cccnc1	none
Cc1ccc(NC(=O)c2sccc2SCc2cccc(C(F)(F)F)c2)cc1	PGC1a acetyl up inconclusive | Hep G6PC suppr inactive | Hep PCK1 suppr inactive | PGC1a hep suppr inactive
CC(C)(C)C(=O)NC(C(N)=O)=C(Cl)Cl	PGC1a acetyl up 65
Cc1noc(C)c1S(=O)(=O)Nc1ccc2c(c1)C(=O)N([C@@H](C)CO)C[C@@H](C)[C@@H](CN(C)CC1CCCCC1)OCCCC[C@@H](C)O2	none
COC(=O)C1=NN(C(=O)c2ccccc2)C(O)(c2ccc([N+](=O)[O-])cc2)C1 (stereo unspecified)	PGC1a acetyl up 115
O=C(Nc1nc2ccccc2[nH]1)c1ccc(Cl)c(S(=O)(=O)N2CCCC2)c1	none
CC(=O)c1ccc(NC(=O)N2CCc3ccccc3C2)cc1	PGC1a acetyl up 269 | Hep G6PC suppr inactive | Hep PCK1 suppr inactive | PGC1a hep suppr inactive
CCOc1cc(CNC2CCCC2)cc(Cl)c1OCc1ccc(F)cc1	none
CNC[C@@H]1OCCCC[C@H](C)Oc2ccc(NS(=O)(=O)c3cccs3)cc2C(=O)N([C@H](C)CO)C[C@@H]1C	none
CC1(C(=O)Nc2cccc(C#N)c2)CCN1C(=O)CCc1ccccc1 (stereo unspecified)	none
Fc1ccc(CO/N=C/C2=C(Cl)c3ccccc3CC2)cc1	none
COC(=O)C(Nc1ccccc1Cl)(c1cc(C)c(O)c(C)c1)C(F)(F)F (stereo unspecified)	PGC1a acetyl up 69 | Hep G6PC suppr inactive | Hep PCK1 suppr inactive | PGC1a hep suppr inconclusive
Cc1cc(C)nc(N2CCC(C(=O)NCc3ccco3)CC2)n1	none
O=S1(=O)CCC(N=Cc2ccc(-c3ccc(Cl)cc3)o2)C1 (stereo unspecified)	none
C[C@@H]1CN([C@H](C)CO)C(=O)c2c(c3ccccc3n2C)-c2ccccc2CO[C@@H]1CN(C)C(=O)c1ccccc1	PGC1a acetyl up 57.7 | Hep G6PC suppr inactive | Hep PCK1 suppr inconclusive | PGC1a hep suppr inconclusive
CC(C)[C@H]1COCCS(=O)(=O)N1Cc1ccccc1F	none
O=C(N/N=C/C(Br)=C/c1ccccc1)c1cc(-c2ccco2)[nH]n1	PGC1a acetyl up 143
Cc1ccc(-c2ccc(/C=N/NC(=O)Cc3nnc(N)s3)o2)cc1Cl	none
CCc1ccc(Nc2nnc(SCC(=O)Nc3ccc(C(=O)O)cc3)s2)cc1	none
C[C@@H]1CN([C@@H](C)CO)C(=O)c2c(c3ccccc3n2C)-c2ccccc2CO[C@@H]1CN(C)C(=O)c1ccccc1	PGC1a acetyl up 76.3 | Hep G6PC suppr inactive | Hep PCK1 suppr inactive | PGC1a hep suppr inactive
CN(C)CCCNc1cc(-c2ccccc2)nc2cc(-c3cccc(F)c3)nn12	PGC1a acetyl up inconclusive | Hep G6PC suppr inactive | Hep PCK1 suppr inconclusive | PGC1a hep suppr inconclusive
CCOC(=O)c1cn(-c2ccccc2)nc1-c1cccnc1	PGC1a acetyl up 77
CN(C)C(=O)C[C@H]1CC[C@@H](NC(=O)C2CCC2)[C@H](CO)O1	none
COc1ccc2c3c([nH]c2c1)[C@H](CO)N(C(=O)c1ccncc1)CC31CN(C(=O)c2ccncc2)C1	none
COc1ccc2c3c(n(C)c2c1)[C@H](CO)NCC31CCN(Cc2cc(-c3ccccc3)on2)CC1	none
COc1ccc(-c2nc(C#N)c(NCc3ccco3)o2)cc1	none
Cc1ccc(CN(C(=O)Cn2nnc3ccccc32)C(C(=O)NCc2ccco2)c2cccs2)cc1 (stereo unspecified)	none
COc1cccc(N2CCN(c3ncnc4c3[nH]c3ccc(F)cc34)CC2C)c1 (stereo unspecified)	none
CCC(=O)N(C)C[C@@H]1Oc2ncc(C#CCc3ccccc3)cc2C(=O)N([C@H](C)CO)C[C@@H]1C	none
S=c1sc2c(Cl)ncnc2n1-c1ccccc1	none
COc1cc2cc(C)c3nnc(SCC(=O)Nc4cc(C)on4)n3c2cc1OC	none
CCOC(=O)/C(C#N)=N/Nc1ccc(S(=O)(=O)Nc2cc(OC)nc(OC)n2)cc1	none
COc1ccc(C(=C(CC(=O)O)C(=O)OC(C)(C)C)c2cc(OC)c(OC)c(OC)c2)cc1OC	none
CN(C)c1ncnc2c1ncn2C1OC(CO)C(O)C1O (stereo unspecified)	none
COC(=O)c1cc(S(=O)(=O)N2CCN(c3ccc(C(C)=O)cc3)CC2)c[nH]1	PGC1a acetyl up inconclusive | Hep G6PC suppr inactive | Hep PCK1 suppr inactive | PGC1a hep suppr inactive
O=C(NCc1ccccc1)C1Cc2c(-c3ccc(Cl)cc3)ccnc2O1 (stereo unspecified)	PGC1a acetyl up 69.4 | Hep G6PC suppr inactive | Hep PCK1 suppr inactive | PGC1a hep suppr inactive
CCOC(=O)CNS(=O)(=O)c1cc(-c2nnc(Nc3ccc4c(c3)OCO4)c3ccccc23)ccc1C	PGC1a acetyl up 168 | Hep G6PC suppr inactive | Hep PCK1 suppr inactive | PGC1a hep suppr inactive
CCC(=O)N1C[C@H](C)[C@@H](OC)CN(C)C(=O)c2ccc(NC(=O)Nc3ccccc3)cc2OC[C@@H]1C	none
O=C(CCl)Nc1ccc(N=Nc2ccccc2)cc1	PGC1a acetyl up 101
CCOc1ccc(OCc2ccc(C(=O)NN=Cc3ccc[nH]3)cc2)cc1	none
C[C@H](CO)N1C[C@H](C)[C@@H](CN(C)Cc2ccc(C(F)(F)F)cc2)OCc2cnnn2CCCC1=O	none
O=C(Cc1ccncc1)NCC[C@H]1CC[C@@H](NC(=O)C2CC2)[C@H](CO)O1	none
O=C(Nc1ccccc1)C1=C(c2ccccc2)S(=O)(=O)CCS1(=O)=O	PGC1a acetyl up 104
O=C(NCc1ccccc1)N1CCC(n2cnc3cc(F)ccc32)CC1	PGC1a acetyl up 138 | Hep PCK1 suppr inactive | PGC1a hep suppr inactive
C[C@@H]1CN([C@H](C)CO)C(=O)Cc2cc(NC(=O)Nc3ccccc3)ccc2O[C@H]1CN(C)Cc1ccccc1	none
Cc1ccc(S(=O)(=O)N[C@H]2C=C[C@@H](CC(=O)NCCN3CCCCC3)O[C@H]2CO)cc1	none | Hep PCK1 suppr inactive | PGC1a hep suppr inactive
CCN(CC)c1ccc(NC(=O)c2ccc(NC(=O)C3CCCO3)cc2)c(C)c1 (stereo unspecified)	PGC1a acetyl up 54
O=C(C[C@H]1CC[C@@H]2[C@H](COC[C@@H](O)CN2S(=O)(=O)c2ccc(F)cc2)O1)NCCN1CCCCC1	none
CCc1nnc(NC(=O)Cc2ccc(S(=O)(=O)N3CCCCC3)cc2)s1	PGC1a acetyl up 65
COCCCNC(=S)Nc1cc(C)c(C)cc1C	none
CC(=O)C1=C(O)C(=O)N(Cc2ccco2)C1c1cccc(F)c1 (stereo unspecified)	none
Cc1nc(Nc2ccc(S(N)(=O)=O)cc2)sc1C(=O)Nc1ccccc1	none
O=C1Nc2c(Br)cc(Br)c3cccc1c23	none
Cc1ccc(O)c(NC(=O)c2ccc3c(c2)C(=O)N(CC(C)C)C3=O)c1	none
COc1ccc(-c2noc(CCC(=O)N3CCN(c4cccc(C)c4C)CC3)n2)cc1	none
